Source: publication PMC3580954 (Biopolymers, 2013)
Substitutions are numbered along the chain they refer to. Residues, ends and D or L forms follow the SMILES beside them.

Experiments:
Type in all cases: cell-based
Details in all cases: SD
wt hPrRP receptor = biological target: T1, wt hPrRP receptor (Homo sapiens, UniProt P49683); assay: Signal transduction
T1 sequence (P49683 1-370): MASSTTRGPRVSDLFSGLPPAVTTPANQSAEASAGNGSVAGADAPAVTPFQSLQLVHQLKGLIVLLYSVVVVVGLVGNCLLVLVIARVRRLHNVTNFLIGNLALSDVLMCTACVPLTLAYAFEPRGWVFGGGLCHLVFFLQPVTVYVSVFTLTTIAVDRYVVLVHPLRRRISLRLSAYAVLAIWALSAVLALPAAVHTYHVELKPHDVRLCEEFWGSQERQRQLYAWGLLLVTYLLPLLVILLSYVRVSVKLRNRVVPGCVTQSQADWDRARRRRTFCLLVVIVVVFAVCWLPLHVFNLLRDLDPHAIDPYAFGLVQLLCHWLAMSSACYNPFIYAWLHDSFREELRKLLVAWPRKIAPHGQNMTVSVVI
Outline: (§1)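 COS-7 cells were transiently transfected with 0.4 µg plasmid of human PrRP receptor or its site-directed mutant, C-terminally fused to EYFP. One day after transfection and 16 h before stimulation, cells were labelled with 2 µCi/mL [³H]myo-inositol. They were then stimulated with increasing peptide concentrations for 1 h at 37°C in DMEM with 10 mM LiCl, and lysed in 0.1 M NaOH. IP was separated by anion exchange and counted by scintillation. EC50 came from concentration-response curves; runs were in duplicate, repeated ≥2 times.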

F^2.66A PrRP receptor = biological target: T2, F^2.66A PrRP receptor (Homo sapiens, UniProt P49683, F122A); assay: IP accumulation assay, F^2.66A receptor mutant
T2 sequence (P49683 1-370 F122A): T1 sequence (P49683 1-370) with F122A

W^2.71A PrRP receptor = biological target: T3, W^2.71A PrRP receptor (Homo sapiens, UniProt P49683, W127A); assay: IP accumulation assay, W^2.71A receptor mutant
T3 sequence (P49683 1-370 W127A): T1 sequence (P49683 1-370) with W127A
Outline: as §1

R^2.69A PrRP receptor = biological target: T4, R^2.69A PrRP receptor (Homo sapiens, UniProt P49683, R125A); assay: IP accumulation assay, R^2.69A receptor mutant
T4 sequence (P49683 1-370 R125A): T1 sequence (P49683 1-370) with R125A

Y^2.64A PrRP receptor = biological target: T5, Y^2.64A PrRP receptor (Homo sapiens, UniProt P49683, Y120A); assay: IP accumulation assay, Y^2.64A receptor mutant
T5 sequence (P49683 1-370 Y120A): T1 sequence (P49683 1-370) with Y120A
Outline: as §1

E^2.67A PrRP receptor = biological target: T6, E^2.67A PrRP receptor (Homo sapiens, UniProt P49683, E123A); assay: IP accumulation assay, E^2.67A receptor mutant
T6 sequence (P49683 1-370 E123A): T1 sequence (P49683 1-370) with E123A

F^2.73A PrRP receptor = biological target: T7, F^2.73A PrRP receptor (Homo sapiens, UniProt P49683, F129A); assay: IP accumulation assay, F^2.73A receptor mutant
T7 sequence (P49683 1-370 F129A): T1 sequence (P49683 1-370) with F129A

For `CC[C@H](C)[C@H](NC(=O)CNC(=O)[C@H](CCCNC(=N)N)NC(=O)[C@H](CO)NC(=O)[C@H](C)NC(=O)[C@H](Cc1ccc(O)cc1)NC(=O)[C@H](Cc1c[nH]c2ccccc12)NC(=O)[C@H](C)NC(=O)[C@@H]1CCCN1C(=O)[C@H](CC(N)=O)NC(=O)[C@@H](NC(=O)[C@H](CC(=O)O)NC(=O)[C@@H]1CCCN1C(=O)[C@@H](N)[C@@H](C)O)[C@@H](C)CC)C(=O)N[C@@H](CCCNC(=N)N)C(=O)N1CCC[C@H]1C(=O)N[C@H](C(=O)NCC(=O)N[C@@H](CCCNC(=N)N)C(=O)N[C@@H](Cc1ccccc1)C(N)=O)C(C)C` [PrRP20] (H-TPDINPAWYASRGIRPVGRF-NH2), the EC50 (wt hPrRP receptor) was 2.2 ± 0.3 nM, the EC50 (F^2.66A PrRP receptor) was 6.2 ± 3.3 nM and the EC50 (W^2.71A PrRP receptor) was 593 ± 78 nM. It also gave an EC50 (R^2.69A PrRP receptor) of 4.2 ± 2.5 nM, an EC50 (Y^2.64A PrRP receptor) of 50 ± 7.5 nM and an EC50 (E^2.67A PrRP receptor) of 7.2 ± 3.4 nM. It also gave an EC50 (F^2.73A PrRP receptor) of 4.4 ± 2 nM.
